Screens as filed in PubChem.
An excerpt weighted towards active compounds, which were near 3.5% of everything screened.
RGS4 act: RGS4 potentiators or activators, primary screen, cell-based, HEK293 M3R inducible RGS4, calcium flux. B-score at 10 µM. carbachol calcium flux Fluo4; active compounds read low. hit rate 0.92% among 310,000;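 active = B-score of the integrated calcium signal more than 4 SD below the library mean, with starting fluorescence not abnormally high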;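 note: negative B-score means reduced calcium response which marks RGS4 activation or potentiation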
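System: HEK293 FlpIn-TREx cells, stable M3R, doxycycline-inducible RGS4. Timing: overnight RGS4 induction, 30 min dye load 37 °C, 20 min compound RT. Also added: carbachol, ECmax concentration. Measured by: Fluo4 fluorescence kinetic imaging of calcium. Evaluation: integrated calcium ratio converted to B score.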
MrgX1 PAM: positive allosteric modulators of MrgX1, primary screen, HEK293 cells, Fluo-4 calcium flux; B-score at 10 µM; FDSS; active compounds read high; AID 588675, 2011; hit rate 0.63% among 310,000; Mas-related G-protein coupled receptor member X1 (Homo sapiens), Q96LB2;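 active = plate-corrected calcium response at least 3 library SD above typical, normal starting fluorescence, not activating the receptor alone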;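 note: compound read alongside a low EC10 to EC30 dose of BAM8-22 agonist; peak minus trough fluorescence over baseline measured at the second addition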
Target sequence (Q96LB2 whole entry, looked up): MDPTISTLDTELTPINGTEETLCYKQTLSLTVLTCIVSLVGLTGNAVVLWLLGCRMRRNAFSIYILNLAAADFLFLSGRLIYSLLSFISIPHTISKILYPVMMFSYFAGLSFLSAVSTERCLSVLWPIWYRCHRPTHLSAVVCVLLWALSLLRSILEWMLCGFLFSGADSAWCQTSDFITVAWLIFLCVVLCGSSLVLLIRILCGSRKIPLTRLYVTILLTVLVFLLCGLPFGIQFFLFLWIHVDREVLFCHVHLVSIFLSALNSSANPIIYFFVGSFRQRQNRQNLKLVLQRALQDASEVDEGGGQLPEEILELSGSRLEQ
MrgX1 antag: antagonists of human MrgX1 receptor, primary screen, HEK293 cells, Fluo-4 calcium flux; BAM8-22 antagonism; active compounds read low; B-score at 10 µM; hit rate 1.3% among 310,000;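 active = calcium-response B-score plate-corrected more than 3 library SD below zero, starting fluorescence within 5 deviations, no agonist response on first addition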;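 note: peak minus trough fluorescence over baseline after final BAM8-22 challenge near maximal dose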
RGS4 inh: RGS4 inhibitors, primary screen, cell-based, HEK293 M3R inducible RGS4, calcium flux; Regulator of G-protein signaling 4 (Homo sapiens), P49798; Fluo-4 calcium flux; active compounds read high; triggered by carbachol at its EC20; B-score at 10 µM; hit rate 0.45% among 310,000; AID 463165, 2010;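 active = B-score, a plate-corrected calcium signal, over three deviations above library mean, with baseline fluorescence within five deviations of library mean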;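 note: RGS4 expression induced by doxycycline in cells with stable M3 receptor; B-score is computed from the integrated fluorescence ratio over baseline after carbachol; higher B-score means a larger calcium signal and so more RGS4 inhibition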
Target sequence (P49798 whole entry, looked up): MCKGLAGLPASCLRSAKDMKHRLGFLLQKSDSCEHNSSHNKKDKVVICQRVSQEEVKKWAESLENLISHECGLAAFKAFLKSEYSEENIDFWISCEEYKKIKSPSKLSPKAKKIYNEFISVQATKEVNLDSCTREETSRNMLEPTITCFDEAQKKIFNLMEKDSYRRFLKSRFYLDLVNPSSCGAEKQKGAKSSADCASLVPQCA
MrgX1 ag: agonists of human MrgX1 receptor, primary screen, HEK293 cells, Fluo-4 calcium flux. Fluo-4 calcium fluorescence, agonist mode; active compounds read high. B-score at 10 µM. hit rate 0.44% among 310,000. AID 588627, 2011;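 active = calcium response B-score plate-corrected fluorescence ratio at least 3 library SD, with starting fluorescence B-score inside 5 SD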
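Assay system: stable human MrgX1 HEK293 cell line. Quantity: 15,000 cells per well. Schedule: cells plated overnight, dye loaded 0.5 h 37 °C, 0.5 h room temperature. Detection: Fluo-4 NW calcium-flux fluorescence, kinetic read. Read-out basis: peak-minus-minimum fluorescence over baseline, converted to B scores. Control set: positive and negative control wells on each plate.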
* = called active by the depositor; i = inactive; / = no result shown; ! = not confirmed by another sample.

SMILES	RGS4 act	MrgX1 PAM	MrgX1 antag	RGS4 inh	MrgX1 ag
Oc1ccc(COCc2ccccc2)c2cccnc12	i	i	-5.57*	i	i
O=C(O)CCCCCCC1C(=O)NC(=O)N1CCC(O)C1CCCCC1 (centres undefined)	i	i	i	i	30.9*
N#C/C(=C\c1ccc(O)c(O)c1)S(=O)(=O)c1ccccc1	i	13.7*	i	i	i
C=CCn1c(=O)c(C(=O)NCc2ccccc2)c(O)c2ccccc21	-7.08*	i	i	i	i
O=C1S/C(=C/c2ccc(N3CCOCC3)o2)C(=O)N1Cc1c(F)cccc1Cl	i	9.41*	i	i	i
CN(C)[C@@H]1CCC[C@@H]1OC(=O)C(c1ccccc1)c1ccccc1	-7*	i	i	i	i
CCC(C)[C@H]1CNC(=S)N1CCc1cc(C(F)(F)F)cc(C(F)(F)F)c1 (some centres undefined)	i	i	-5.24*	i	i
C#CCOCCOCCOCCNc1nc(N2CCN(C(=O)CCCCCCCCCCNC(=O)[C@H]([C@@H](C)CC)n3cc(CCCCN=C(N)N)nn3)CC2)nc(N2CCN(C(=O)CCCCCCCCCCNC(=O)[C@H](CO)n3cc(CCCCCN)nn3)CC2)n1	/	i	i	/	151*
C=CCOc1ccc(/C=C/C(=O)OCC(=O)N2CCCc3ccccc32)cc1	i	i	-9.46*	i	i
O=C(Nc1cc2c3c(c1)C1CCCC1CN3CC1CCCC21)c1ccccc1 (centres undefined)	-9.78*	i	-12.6*	i	i
O=C(CS(=O)(=O)c1ccccc1)c1cc2cc(F)ccc2oc1=O	i	i	i	i	60.9*
Cc1nc(N2CCOCC2)nc(OCCN2CCOCC2)c1[N+](=O)[O-]	i	i	-5.25*	i	i
CC(C)(C)OC(=O)NCCCC[C@@H](C(=O)NCCCCCCCCCCC(=O)N1CCN(C(=O)OC(C)(C)C)CC1)n1cc(CCO)nn1	/	i	i	/	i
Cc1noc(C)c1COc1ccc(C(=O)Nc2cccnc2)cc1	-7.44*	/	/	i	/
COc1ccc(Cc2n[nH]c(=S)n2NC(=O)Nc2ccc(Cl)c(Cl)c2)cc1	i	i	i	i	i
Cc1ccc(-c2nnc3n2N=C(c2ccccc2Br)CS3)cc1	i	i	i	i	i
O=C1COc2ccc(N3C(=O)C=CC3=O)cc2N1	i	i	i	4.98*	i
COc1ccc(C(=O)C2CCCN(S(=O)(=O)N(C)C)C2)c(C)c1 (centres undefined)	i	i	i	i	i
O=C(COc1nsnc1N1CCOCC1)Nc1ccc(Br)cc1	i	i	i	i	i
COCCn1c(SCC(=O)Nc2cc(C)on2)nc2c(c1=O)SCC2	i	i	i	i	i
Cc1ccc(C(=O)NNC(=S)NC(=O)c2ccccc2)cc1	i	i	i	i	139*
O=c1cc(-c2ccccc2Cl)oc2ccc([N+](=O)[O-])c(O)c12	i	i	i	i	i
Cc1cc(Br)ccc1NC(=S)NCCc1ccccc1	i	i	i	i	i
Fc1ccc(Cn2c(SCc3ccc(F)c(F)c3)nnc2C(F)(F)F)cc1	-8.54*	i	i	i	i
N=C1S/C(=C\c2ccc(-c3ccccc3C(=O)O)o2)C(=O)N1c1ccc2c(c1)OCO2	i	/	/	i	/
SMILES	RGS4 act	MrgX1 PAM	MrgX1 antag	RGS4 inh	MrgX1 ag
C#CCOCCOCCOCCNc1nc(N2CCN(C(=O)CCCCCCCCCCNC(=O)Cn3cc(CCCCCN)nn3)CC2)nc(N2CCN(C(=O)CCCCCCCCCCNC(=O)[C@H]([C@@H](C)CC)n3cc(CCCCCN)nn3)CC2)n1	/	i	i	/	50.7*
Cc1ccc2nc(NC(=O)CSc3nnc(C)c(=O)n3N)sc2c1	i	i	i	i	i
O=C(N/N=C/c1cc(Br)c(Br)o1)c1cccnc1	i	i	-6*	i	i
CCCCCCCCn1c2c(c(=N)c3ccccc31)CCC2	i	/	/	i	/
COc1ccc(C(O)(CCC(C)C)C(CN2CCOCC2)c2ccccc2)cc1 (centres undefined)	i	i	i	i	i
Cc1cc(NS(=O)(=O)c2ccc(Nc3nc(-c4sc(N)nc4C)cs3)cc2)no1	i	i	i	i	i
CC1=NN(C(=O)COc2cc(C)ccc2C(C)C)C(O)(c2ccccc2)C1 (centres undefined)	i	8*	i	i	i
CCn1c(N)nc2ccccc21	i	i	i	i	i
COC(=O)C1=C(C)OC(N)=C(C#N)C1c1cc2cc(C)ccc2nc1Cl (centres undefined)	i	i	i	i	i
CCNc1nc(NC(C)CC)nc(ON=C(C)C)n1 (centres undefined)	i	i	i	i	i
O=C(CC1C(=O)NCCN1Cc1ccc(-c2ccccc2)cc1)NCCCn1ccnc1 (centres undefined)	i	i	i	i	i
CC(C)CN(C(=O)COC(=O)CNC(=O)c1ccccc1F)c1c(N)n(Cc2ccccc2)c(=O)[nH]c1=O	i	i	i	i	i
O=C(Nc1ccc(Cl)cc1Cl)c1ccc(Br)o1	i	i	i	i	i
O=C(Nc1ccc(F)cc1F)c1cc(-c2ccco2)on1	i	i	i	i	i
Cc1ccc2c(c1)c1c(n2C)C(C(N)=O)CCC1 (centres undefined)	i	i	i	i	i
CCOC(=O)CCSc1nc(C(C)(C)C)cc(C(F)(F)F)c1C#N	-7.22*	i	i	i	i
Cc1cccc(C(=O)NNC(=S)NC(=O)c2ccccc2)c1	i	i	i	i	186*
CCc1cc2c(-c3ccccc3)cc(=O)oc2c(CN2CCOCC2)c1O	i	i	i	i	42.6*
COc1cccc(CNC(=O)CCC2CCCN(C3CCOCC3)C2)c1 (centres undefined)	i	i	i	i	i
O=C(c1cc(-c2ccccc2Cl)nc2ccccc12)N1CCN(c2ccccc2O)CC1	-7.61*	i	i	i	i
NC(=S)NN=C1C2CC3CC(C2)CC1C3	i	8.59*	i	i	i
CCCCN(CCCC)C(=O)C1CC=CCC1C(=O)O (centres undefined)	i	i	-5.94*	i	i
